Tests used:
[1] = Cytostatic activity against mouse L1210/0 cells after 48 hrs by cell counting; assay type: functional, cell-based; details: L1210/0, 48 h
Procedure, shortened: (§1)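 Suspension leukemia cells in DMEM with 10% FBS, 10 mM Hepes and 1 mM sodium pyruvate at 37 °C under 5% CO2. Seeded at 60 000 cells/well with graded compound levels. Grown 48 h (L1210) or 72 h (CEM), then counted by Coulter counter. Mean ± SD of two to four independent experiments.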

[2] = test system: CCRF-CEM; test: Ratio of IC50 for human CEM cells expressing human ENT1 transporter in presence of dipyridamole to IC50 for human CEM cells expressing human ENT1 transporter; assay type: functional
Procedure, shortened: (§2)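 Human T-lymphocyte CEM cells with (CEM/hEnt-1) or lacking (CEM/hEnt-0) the hENT1 transporter were seeded at 60 000 cells/well with graded compound concentrations. Transporter-inhibition runs added dipyridamole (10 μM) or NBMPR (10 μM) to CEM/hEnt-1 cells. […] Ratios are formed against untreated CEM/hEnt-1 IC50. Mean of 2–4 experiments.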

[3] = test system: CCRF-CEM; test: Cytostatic activity against human CEM cells expressing human ENT1 transporter after 72 hrs by cell counting in presence of dipyridamole; assay type: functional, cell-based
Procedure, shortened: (§3)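 CEM/hEnt-1 cells with 10 μM dipyridamole or 10 μM NBMPR added alongside graded compound levels, in DMEM with 10% FBS, 10 mM Hepes and 1 mM sodium pyruvate at 37 °C under 5% CO2. Seeded at 60 000 cells/well, counted by Coulter counter after 3 days.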

[4] = test system: L1210; test: Cytostatic activity against Mycoplasma hyorhinis-infected mouse L1210 cells after 48 hrs by cell counting; assay type: functional, cell-based; details: L1210, 48 h; procedure, shortened: as §1
[5] = test system: CCRF-CEM; test: Cytostatic activity against thymidine-kinase deficient human CEM cells after 72 hrs by cell counting; assay type: functional, cell-based; procedure, shortened: as §1
[6] = test system: HeLa; test: Cytostatic activity against thymidine-kinase deficient human HeLa cells […]; assay type: functional, cell-based
[7] = test system: CCRF-CEM; test: Cytostatic activity against human CEM cells expressing human ENT1 transporter after 72 hrs by cell counting in presence of NBMPR; assay type: functional, cell-based; procedure, shortened: as §3
[8] = test system: HeLa; test: Cytostatic activity against human HeLa cells […] by cell counting; assay type: functional, cell-based
[9] = test system: CCRF-CEM; test: Cytostatic activity against ENT1 transporter-deficient human CEM cells after 72 hrs by cell counting; assay type: functional, cell-based
Procedure, shortened: (§4)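 Suspension leukemia cells in DMEM with 10% FBS, 10 mM Hepes and 1 mM sodium pyruvate at 37 °C under 5% CO2. Seeded at 60 000 cells/well with graded compound levels. Grown 48 h (L1210) or 72 h (CEM), then counted by Coulter counter. […] Mean ± SD of two to four independent experiments.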

[10] = test system: L1210; test: Ratio of IC50 for Mycoplasma hyorhinis-infected mouse L1210 cells to IC50 for mouse L1210/0 cells after 48 hrs by cell counting; assay type: functional
Procedure, shortened: (§5)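 Murine L1210/0 cells were compared with L1210/TK cells, selected for resistance to 5-bromo-2'-dUrd, and with L1210.Hyor cells, chronically infected with Mycoplasma hyorhinis. Cells were grown in DMEM with 10% FBS, 10 mM Hepes and 1 mM pyruvate at 37 °C and 5% CO2, then seeded at 60 000 cells/well with compound. They were Coulter-counted after 48 h. […] Mean of 2–4 experiments.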

[11] = test system: CCRF-CEM; test: Ratio of IC50 for ENT1 transporter-deficient human CEM cells to IC50 for human CEM cells expressing human ENT1 transporter after 72 hrs by cell counting; assay type: functional; procedure, shortened: as §2
[12] = test system: L1210; test: Cytostatic activity against thymidine-kinase deficient mouse L1210 cells after 48 hrs by cell counting; assay type: functional, cell-based; details: L1210, 48 h; procedure, shortened: as §1
[13] = test system: CCRF-CEM; test: Cytostatic activity against human CEM/0 cells after 72 hrs by cell counting; assay type: functional, cell-based; procedure, shortened: as §4
[14] = test system: CCRF-CEM; test: Ratio of IC50 for human CEM cells expressing human ENT1 transporter in presence of NBMPR to IC50 for human CEM cells expressing human ENT1 transporter; assay type: functional; procedure, shortened: as §2
[15] = test system: CCRF-CEM; test: Cytostatic activity against human CEM cells expressing human ENT1 transporter after 72 hrs by cell counting; assay type: functional, cell-based; procedure, shortened: as §4
[16] = Drug metabolism in DMSO/D2O assessed as metabolite 5-Fluoro-2'-deoxyuridine-5'-O-[1-naphthyl(L-alaninyl)]phosphate formation at 5 mg measured after 6 hrs 45 mins by [31P]NMR spectroscopy in presence of human serum; assay type: ADME
Procedure, shortened: (§6)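 Compound (5.0 mg) dissolved in DMSO plus D2O and a control 31P NMR spectrum taken at 37 °C. Previously defrosted human serum then added. Spectra taken every 15 min over 14 h at 37 °C and processed by Lorentz-Gauss deconvolution. Parent and metabolite peaks were tracked by chemical shift.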

[17] = Stability in DMSO/D2O assessed as parent compound at 5 mg measured after 13 hrs 30 mins by [31P]NMR spectroscopy in presence of human serum; assay type: ADME; details: read-out: Stability; procedure, shortened: as §6
[18] = Drug metabolism in DMSO/D2O assessed as metabolite 5-Fluoro-2'deoxyuridine 5'-O-[(L-Alaninyl)]phosphate formation at 5 mg measured after 11 hrs 30 mins by [31P]NMR spectroscopy in presence of human serum; assay type: ADME; procedure, shortened: as §6
[19] = Stability of the compound in potassium phosphate buffer at pH 7.4 assessed as E.coli thymidine phosphorylase-mediated release of 5-FU after 5 mins by [19F] NMR spectroscopy; assay type: ADME; details: pH 7.4, 5 min
Procedure, shortened: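 Compound (6.0 mg) in methanol-d4 plus 300 mM potassium phosphate buffer pH 7.4. […] 19F NMR recorded at 5 min, 14 h and 72 h at 25 °C, with 5-FU identified by its signal near δF 169.50 ppm.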

[20] = test system: L1210; test: Ratio of IC50 for thymidine-kinase deficient mouse L1210 cells to IC50 for mouse L1210/0 cells after 48 hrs by cell counting; assay type: functional; procedure, shortened: as §5
[21] = Ratio of 5-FU IC50 to compound IC50 for mouse L1210/0 cells after 48 hrs by cell counting; assay type: functional

SMILES | IC50 [1] | Ratio IC50 [2] | IC50 [3] | IC50 [4] | IC50 [5] | IC50 [6] | IC50 [7] | IC50 [8] | IC50 [9] | Ratio IC50 [10] | Ratio IC50 [11] | IC50 [12] | IC50 [13] | Ratio IC50 [14] | IC50 [15] | other results
CCOC(=O)C(C)(C)NP(=O)(OC[C@H]1O[C@@H](n2cc(F)c(=O)[nH]c2=O)C[C@@H]1O)Oc1cccc2ccccc12 (mixture of isomers) | 0.056 µM | 2 | 0.52 µM | 0.17 µM | 6.9 µM | 3.2 µM | 0.62 µM | 0.2 µM | 1.4 µM | 3 | 7 | 0.82 µM | 0.36 µM | 2 | 0.21 µM | –
CCOC(=O)[C@H](C)NP(=O)(OC[C@H]1O[C@@H](n2cc(F)c(=O)[nH]c2=O)C[C@@H]1O)Oc1cccc2ccccc12 (mixture of isomers) | 0.028 µM | – | – | 0.095 µM | 1.6 µM | 2.8 µM | – | 0.22 µM | – | 3.4 | – | 0.36 µM | 0.25 µM | – | – | Drug metabolism [16]: Active; remaining at 13.5 h [17]: 96%; Drug metabolism [18]: Active
CCOC(=O)C(C)(C)NP(=O)(OC[C@H]1O[C@@H](n2cc(F)c(=O)[nH]c2=O)C[C@@H]1O)Oc1ccccc1 (mixture of isomers) | 0.03 µM | 2 | 2.35 µM | 0.26 µM | 22 µM | 17 µM | 2.56 µM | 0.59 µM | 5.8 µM | 8.7 | 7 | 4.6 µM | 0.65 µM | 2 | 0.37 µM | –
O=c1[nH]c(=O)n([C@H]2C[C@H](O)[C@@H](COP(=O)(O)O)O2)cc1F [5-FLUORODEOXYURIDYLATE] | – | 20 | 1.74 µM | – | – | – | 1.06 µM | – | 3.6 µM | – | 72 | – | – | 20 | 0.05 µM | –
CC(C)(NP(=O)(OC[C@H]1O[C@@H](n2cc(F)c(=O)[nH]c2=O)C[C@@H]1O)Oc1ccccc1)C(=O)OCc1ccccc1 (mixture of isomers) | 0.029 µM | 2 | 0.26 µM | 0.02 µM | 4.8 µM | 3.7 µM | 0.61 µM | 0.24 µM | 1.2 µM | 0.69 | 7 | 0.18 µM | 0.23 µM | 2 | 0.17 µM | –
O=c1[nH]cc(F)c(=O)[nH]1 [FLUOROURACIL] | – | – | – | – | 12 µM | 0.23 µM | – | – | – | – | – | 0.32 µM | – | – | – | Stability [19]: Unstable
O=C(OCc1ccccc1)[C@H](Cc1ccccc1)NP(=O)(OC[C@H]1O[C@@H](n2cc(F)c(=O)[nH]c2=O)C[C@@H]1O)Oc1ccccc1 (mixture of isomers) | 0.016 µM | – | – | 0.56 µM | 11 µM | 12 µM | – | 0.014 µM | – | 35 | – | 39 µM | 0.25 µM | – | – | –
CC(C)(NP(=O)(OC[C@H]1O[C@@H](n2cc(F)c(=O)[nH]c2=O)C[C@@H]1O)Oc1cccc2ccccc12)C(=O)OCc1ccccc1 (mixture of isomers) | 0.019 µM | 2 | 0.16 µM | 0.045 µM | 2.4 µM | 3.1 µM | 0.28 µM | 0.078 µM | 0.4 µM | 2.4 | 7 | 0.13 µM | 0.16 µM | 2 | 0.05 µM | –
O=c1[nH]c(=O)n([C@H]2C[C@H](O)[C@@H](CO)O2)cc1F [FLOXURIDINE] | – | – | – | – | – | – | 0.8 µM | 0.05 µM | 2.5 µM | – | – | – | 0.022 µM | – | 0.04 µM | Stability [19]: Unstable
C[C@H](NP(=O)(OC[C@H]1O[C@@H](n2cc(F)c(=O)[nH]c2=O)C[C@@H]1O)Oc1cccc2ccccc12)C(=O)OCc1ccccc1 (mixture of isomers) [FOSIFLOXURIDINE NAFALBENAMIDE] | 0.011 µM | 2 | 0.13 µM | 0.025 µM | 0.31 µM | 2.5 µM | 0.26 µM | 0.065 µM | 0.6 µM | 2.27 | 7 | 0.045 µM | 0.068 µM | 2 | 0.05 µM | Ratio IC50 [20]: 5; Ratio IC50 [21]: 30
O=C(OCc1ccccc1)[C@H](Cc1ccccc1)NP(=O)(OC[C@H]1O[C@@H](n2cc(F)c(=O)[nH]c2=O)C[C@@H]1O)Oc1cccc2ccccc12 (mixture of isomers) | 0.021 µM | – | – | 0.23 µM | 7.2 µM | 6.8 µM | – | 0.16 µM | – | 11 | – | 5.6 µM | 0.1 µM | – | – | –
CC(C)OC(=O)[C@H](C)NP(=O)(OC[C@H]1O[C@@H](n2cc(F)c(=O)[nH]c2=O)C[C@@H]1O)Oc1ccccc1 (mixture of isomers) | 0.05 µM | – | – | 0.7 µM | 30 µM | 25 µM | – | 0.71 µM | – | 14 | – | 1.1 µM | 1 µM | – | – | –
CC(C)C[C@H](NP(=O)(OC[C@H]1O[C@@H](n2cc(F)c(=O)[nH]c2=O)C[C@@H]1O)Oc1ccccc1)C(=O)OCc1ccccc1 (mixture of isomers) | 0.054 µM | – | – | 0.17 µM | 16 µM | 5.6 µM | – | 0.067 µM | – | 3.2 | – | 2 µM | 0.24 µM | – | – | –
CCCCOC(=O)[C@H](C)NP(=O)(OC[C@H]1O[C@@H](n2cc(F)c(=O)[nH]c2=O)C[C@@H]1O)Oc1cccc2ccccc12 (mixture of isomers) | 0.0095 µM | – | – | 0.021 µM | 0.84 µM | 2.7 µM | – | 0.12 µM | – | 2.2 | – | 0.11 µM | 0.064 µM | – | – | –

— ChEMBL document CHEMBL2177092, “Phosphoramidate ProTides of the anticancer agent FUDR successfully deliver the preformed bioactive monophosphate in cells and confer advantage over the parent nucleoside” (J Med Chem, 2011)
